Source: PubChem (several laboratories)
This is a sample that favours compounds with a hit; in the whole collection about 1.1% have one here.
T cell HTS – modulators of CD8 T cell-vesicle binding, primary screen, mouse 2C CD8+ T cells, flow cytometry. 2C CD8+ T cell-vesicle binding; hits give low values. response (vesicle binding), % at 7 µM. 330,000 compounds, 0.068% hits. AID 2052, 2009;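 active = response, share of CD8 T cells binding vesicles, and their 90th percentile fluorescence all below set limits, cut at about 80% in these data, passing the limit was not always enough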;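 note: values below 100% mean blocked vesicle binding to the CD8+ T cells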
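Also added: QL9-peptide-loaded Drosophila micro-vesicles bearing Ld, ICAM-1 and B7-1; Test system: purified 2C TCR transgenic mouse naive CD8+ T cells; Measured by: cytometric PE anti-B7-1 and Alexa647 anti-CD8 signals after 1% paraformaldehyde fixation; Timing: binding step 1.5 h, 37 °C, antibody labelling 20 min, ice.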
GRK2 aptamer HTS – compounds blocking aptamer binding on GRK2 – biochemical, human GRK2, bead flow cytometry, HTS, primary screen. inhibition of aptamer binding, % at 10 µM. Beta-adrenergic receptor kinase 1 (Homo sapiens), P25098. FAM-aptamer displacement from GRK2. 330,000 compounds, 0.59% hits;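 active = inhibition of aptamer binding above 40%, roughly 3 SD of noise, on plates passing a quality check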;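 note: median bead fluorescence of bound FAM aptamer so fluorescent compounds give negative values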
aDG glyco act – activators of alpha-DG glycosylation, primary screen, uHTS, Pro5-aDG cells, AlphaScreen; alpha-DG glycosylation AlphaScreen (IIH6); 0% Pro5, 100% B10-LARGE cell signal; activation, % at 10 µM; 360,000 compounds, 0.22% hits; AID 624168, 2012;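 active = activation of at least 8% versus controls, or a plate z-score of at least 8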;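 note: Pro5 are CHO cells carrying HIG-tagged alpha-DG that lacks glycosylation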
CaV13 ICDI inh – Disruptors of the CACNA1D IQ motif to Ca2+-dependent inactivation inhibitor domain association, primary screening, Förster resonance energy transfer in intact living …. 340,000 compounds, 0.098% hits. HEK cells, CFP/YFP FRET ICDI-IQ, plate reader, 10 min; percent FRET-ratio fall versus neutral wells. inhibition, % at 12.3 µM;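 active = mean replicate inhibition of at least 30% and at least 1% of replicates passing that level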;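 note: 0% = median of the neutral control wells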
procasp3 activ – activators of human procaspase-3 D3A mutant, primary screen, biochemical, absorbance, PC-3 D3A mutant, single concentration. Caspase-3 (Homo sapiens), P42574. recombinant procaspase-3 D3A, Ac-DEVD-pNA absorbance 405 nm. AID 463141, 2010. activation, % at 8.5 µM. 330,000 compounds, 0.11% hits;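 active = activation above the mean of all tested compounds plus 3 SD, cut at about 21% in these data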;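 note: 0% = DMSO alone and 100% = DMSO wells spiked with extra 5 µM PC-3 D3A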
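Test system: Procaspase-3 D3A mutant, all three cleavage aspartates alanine | Dosing: Single dose, 8.5 µM nominal compound, 0.8% DMSO | Schedule: 1 h preincubation, 2 h reaction | Technique: 405 nm absorbance of p-nitroaniline, reads at 0 and 120 min | Repeats: One well per compound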
procasp7 counter – procaspase-7 activators, primary screen, counter-screen for procaspase-3 activator project, biochemical, absorbance, HTS, human. 330,000 compounds, 0.093% hits. activation, % at 8.5 µM. Caspase-7 (Homo sapiens), P55210. recombinant procaspase-7, Ac-DEVD-pNA absorbance 405 nm; D23A/D198A/D206A triple mutant, cannot self-cleave; scale: DMSO 0, 5 µM enzyme 100;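 active = percent activation above the screen-wide mean plus 3 SD, cut at about 25% in these data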
Target sequence (P55210 whole entry D23A/D198A/D206A): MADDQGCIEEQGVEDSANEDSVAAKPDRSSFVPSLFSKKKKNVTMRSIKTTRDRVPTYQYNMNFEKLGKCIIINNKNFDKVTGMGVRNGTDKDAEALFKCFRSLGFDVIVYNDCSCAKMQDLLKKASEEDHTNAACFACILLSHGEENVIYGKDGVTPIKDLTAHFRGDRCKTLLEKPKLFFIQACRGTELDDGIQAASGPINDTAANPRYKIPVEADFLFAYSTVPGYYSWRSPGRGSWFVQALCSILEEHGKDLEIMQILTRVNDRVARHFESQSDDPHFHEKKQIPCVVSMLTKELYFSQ
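Assay system – Uncleavable procaspase-7 mutant enzyme · Quantity – 2 µM procaspase-7 mutant as dispensed · Times – 1 h preincubation, 2 h reaction · Dosing – single nominal 8.5 µM compound dose, 0.8% DMSO final · Buffer or medium – Zinc-free 50 mM HEPES buffer, pH 7.4, with NaCl and Triton X-100 · Detection – Epi-absorbance of released pNA at 405 nm, two timepoints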
aDG conf – alpha-DG glycosylation enhancers, retest, confirmation, single concentration, Pro5-aDG cells. activation, % at 10 µM (by protocol). shares compounds with aDG glyco act. AID 651671, 2012. 600 compounds, 17% hits. IIH6 AlphaLISA; scaled to LARGE-overexpressing B10 cells as 100%;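 active = activation of at least 7% in one or more replicates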;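 note: cells exposed to compound for two days before detection; 0% = DMSO-treated Pro5 cells and 100% = DMSO-treated B10-LARGE cells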
* hit, by the source's call; i = inactive; . = no result shown.

SMILES | T cell HTS | GRK2 aptamer HTS | aDG glyco act | CaV13 ICDI inh | procasp3 activ | procasp7 counter | aDG conf
CCCCN(CC)CCCNC(=O)c1cn(CC)c2ccc(S(=O)(=O)N3CCc4ccccc4C3)cc2c1=O | 404 | 0 | 8.5* | 1 | 3 | 1 | 2
CC[C@]1(C(=O)OC)[C@H]2C(=O)N(C)C(=O)[C@H]2[C@H]2CN=C(SCc3ccc(C(=O)OC)cc3)N21 | . | 2 | 5.9* | -4 | 6 | -2 | 1
CCSc1nnc(SCC(=O)c2c(N)n(C)c(=O)n(C)c2=O)s1 | . | . | 4.2* | -3 | . | . | -1
O=C(CC1C(=O)NCCN1Cc1ccc(F)c(F)c1)NCCCn1ccnc1 (stereo not drawn) | 224 | 0 | 0 | -4 | -4 | 7 | .
Cc1cccnc1CCNC(=O)CCc1nnc(CCc2ccccc2)o1 | 592 | 2 | 3.3* | -6 | -2 | 6 | 1
O=C(C1CCN(S(=O)(=O)c2cccs2)CC1)N(c1ccccn1)C1CCCCC1 | i | 1 | 0 | -4 | 2 | 6 | .
CN1N=C(N)c2cn(C3OC(COP(=O)(O)O)C(O)C3O)c3ncnc1c23 (stereo not drawn) | . | . | 82* | -9 | . | . | 23*
COC(=O)C1=C(C)N(Cc2ccc(C(F)(F)F)cc2)C(=NCc2ccc(OC)cc2)NC1c1ccccc1 (stereo not drawn) | . | . | . | -13 | . | . | .
CC(=O)N(C1=C(N2CCOCC2)C(=O)c2ccccc2C1=O)c1ccc(C(=O)O)cc1 | 976 | 1 | 0 | -6 | -9 | -8 | .
O=C(Nc1ccncc1)c1ccc(-c2ccccc2)cc1 | 218 | 0 | 9.1* | -4 | 2 | 11 | 2
O=C(Nc1cc(Cl)ccc1-n1cncn1)c1ccc([N+](=O)[O-])s1 | 299 | 0 | 12* | . | 3 | 1 | 3.8*
O=S(=O)(c1cc(C(F)(F)F)ccc1Cl)N1CCN(c2ncnc3ccccc23)CC1 | . | . | 4.5* | -6 | . | . | 0
O=C(c1ccccc1)C12COc3ccccc3C1ON=C2c1ccccc1 (stereo not drawn) | . | . | . | -4 | . | . | .
Cc1ccsc1C(=O)NNC(=O)c1cccc(S(=O)(=O)N2CCCC2)c1 | 426 | 5 | 0 | -6 | 1 | -5 | .
Cc1sc2ncnc(NCC(O)c3ccccc3)c2c1C (stereo not drawn) | 98 | 0 | 2.7* | -3 | 7 | 2 | 1
O=C1CN(C(=O)c2ccc(Cl)c([N+](=O)[O-])c2)c2ccccc2N1 | 207 | 3 | 0 | -2 | . | . | .
COc1ccc2c(Cl)c(-c3nnc(SCC(=O)c4ccccc4)n3C)sc2c1 | 216 | 0 | 4.3* | . | 3 | -3 | 1
CN1C(=O)c2cccc(NCCCCCCN3C(=O)c4ccccc4C3=O)c2C1=O | 301 | 5 | 4.5* | . | -3 | 4 | -1
COc1ccc(C(=O)NC(=S)N2CCCCC2)cc1 | 589 | 5 | 3.6* | -6 | -2 | -11 | -1
C[C@@H]1CN([C@H](C)CO)C(=O)CCCn2nncc2CO[C@@H]1CN(C)C(=O)Nc1ccc(N2CCN(C)CC2)cc1 | . | . | 8.5* | -5 | . | . | 1
